Measured values taken from ChEMBL document CHEMBL1681732, “Synthesis and SAR of sulfoxide substituted carboxyquinolines as NK3 receptor antagonists” (Bioorg Med Chem Lett, 2011).
In brackets after ≈: the same amount, converted by molar mass.

Legend:
[1] = Equilibrium solubility of the compound; assay type: physicochemical
[2] = Intrinsic clearance in human liver microsomes assessed per mg of protein; assay type: ADME, Microsome
[3] = target: Voltage-gated inwardly rectifying potassium channel KCNH2 (Homo sapiens, UniProt Q12809); assay: Inhibition of human ERG
Sequence of Voltage-gated inwardly rectifying potassium channel KCNH2 (Q12809 whole entry): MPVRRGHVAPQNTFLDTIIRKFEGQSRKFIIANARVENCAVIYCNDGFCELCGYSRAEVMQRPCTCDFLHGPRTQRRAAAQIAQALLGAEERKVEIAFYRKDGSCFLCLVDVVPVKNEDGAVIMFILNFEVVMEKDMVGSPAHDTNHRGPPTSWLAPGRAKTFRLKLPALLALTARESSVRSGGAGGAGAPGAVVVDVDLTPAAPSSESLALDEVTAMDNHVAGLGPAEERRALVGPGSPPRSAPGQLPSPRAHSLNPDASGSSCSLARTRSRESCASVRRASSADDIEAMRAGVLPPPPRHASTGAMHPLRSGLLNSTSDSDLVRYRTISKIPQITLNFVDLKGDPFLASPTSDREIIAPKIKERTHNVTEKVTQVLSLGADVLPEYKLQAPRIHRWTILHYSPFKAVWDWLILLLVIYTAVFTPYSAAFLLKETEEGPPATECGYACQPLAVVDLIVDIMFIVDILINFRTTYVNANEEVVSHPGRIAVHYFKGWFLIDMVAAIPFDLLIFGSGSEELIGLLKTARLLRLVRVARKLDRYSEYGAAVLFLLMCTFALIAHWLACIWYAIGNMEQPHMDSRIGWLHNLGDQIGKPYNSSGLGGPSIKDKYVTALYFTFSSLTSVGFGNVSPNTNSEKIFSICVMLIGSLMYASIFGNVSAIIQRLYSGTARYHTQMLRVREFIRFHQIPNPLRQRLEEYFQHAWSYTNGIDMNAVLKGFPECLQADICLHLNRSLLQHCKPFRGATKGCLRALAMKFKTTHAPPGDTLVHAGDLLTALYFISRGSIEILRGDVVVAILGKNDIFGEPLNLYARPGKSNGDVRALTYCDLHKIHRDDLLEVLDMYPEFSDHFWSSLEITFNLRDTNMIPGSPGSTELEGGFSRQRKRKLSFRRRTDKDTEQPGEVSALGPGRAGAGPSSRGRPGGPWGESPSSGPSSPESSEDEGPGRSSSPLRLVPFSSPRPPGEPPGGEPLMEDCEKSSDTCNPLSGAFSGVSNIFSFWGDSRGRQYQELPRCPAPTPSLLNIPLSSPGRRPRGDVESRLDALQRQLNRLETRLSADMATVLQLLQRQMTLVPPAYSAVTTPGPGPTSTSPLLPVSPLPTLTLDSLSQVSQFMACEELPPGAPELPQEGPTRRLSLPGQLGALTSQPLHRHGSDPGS

[4] = Lipophilicity, log D of the compound; assay type: physicochemical; conditions: octanol/water
Neuromedin-K receptor = target: T1, Neuromedin-K receptor (Homo sapiens, UniProt P29371); assay: Antagonist activity at human NK3 receptor expressed in CHO cells assessed as inhibition of senktide-induced calcium flux by FLIPR assay; assay type: functional, cell-based
T1 sequence (P29371 whole entry): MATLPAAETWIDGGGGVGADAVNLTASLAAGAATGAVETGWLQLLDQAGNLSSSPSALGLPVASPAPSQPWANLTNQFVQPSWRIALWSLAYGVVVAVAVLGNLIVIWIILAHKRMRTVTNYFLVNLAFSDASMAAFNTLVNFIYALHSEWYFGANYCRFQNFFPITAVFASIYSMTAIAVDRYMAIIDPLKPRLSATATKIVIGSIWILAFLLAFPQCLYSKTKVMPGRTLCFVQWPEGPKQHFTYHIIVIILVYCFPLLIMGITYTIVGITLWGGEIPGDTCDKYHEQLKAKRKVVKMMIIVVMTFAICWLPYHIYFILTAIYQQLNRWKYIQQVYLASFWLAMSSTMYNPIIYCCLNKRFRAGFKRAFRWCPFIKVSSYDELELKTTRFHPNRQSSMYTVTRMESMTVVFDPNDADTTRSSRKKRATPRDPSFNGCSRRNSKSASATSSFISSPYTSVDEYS
Method in brief: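 FLIPR functional assay in CHO cells stably expressing human recombinant NK3 receptor. EC50 given as mean ± SEM (n ≥ 2), or as a single value where n = 1. Tested as 1:1 diastereomer mixtures unless marked as a single isomer.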

MDR1 [5] = assay: (§1) Efflux ratio of permeability in MDCK cells expressing human MDR1; assay type: ADME, cell-based, Canis lupus familiaris; conditions: dog, MDCK-MDR1
Method in brief: (§2)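 Permeability measured in MDCK cells expressing human MDR1. Papp is expressed in 10^-6 cm/s and reported together with the efflux ratio.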

Gerbillinae = assay: Reversal of senktide-induced locomotor activity in ip dosed gerbil; assay type: functional
MDR1 [6] = assay: (§3) Apparent permeability across MDCK cells expressing human MDR1; assay type: ADME, cell-based, Canis lupus familiaris; conditions: dog, MDCK-MDR1; method in brief: as §2
MDCK [7] = assay: as §1; assay type: ADME, cell-based, Canis lupus familiaris; conditions: dog, mdck; method in brief: as §2
MDCK [8] = assay: as §3; assay type: ADME, cell-based, Canis lupus familiaris; conditions: dog, mdck; method in brief: as §2

| Structure (SMILES) | solubility thermodynamic [1] [µM] | EC50 (Neuromedin-K receptor) [µM] | further results |
| --- | --- | --- | --- |
| CC[C@H](NC(=O)c1c(C[S@@+](C)[O-])c(-c2ccccc2)nc2ccccc12)c1ccccc1 | 8 (≈ 3.54 µg/mL) | 0.0018 | microsomal CLint [2]: 5.2 µL/min/mg; INH [3]: > 33 µM; logD [4]: 3.5; efflux ratio (MDR1 [5]): 2.6; ED50 (Gerbillinae): 22 µmol/kg; Papp (MDR1 [6]): 10 ×10⁻⁶ cm/s |
| CC[C@H](NC(=O)c1c(SC)c(-c2ccccc2)nc2ccccc12)c1ccccc1 (mixture of isomers) | < 1 | 0.036 |  |
| CC[C@H](NC(=O)c1c([S+](C)[O-])c(-c2ccccc2)nc2ccccc12)c1ccccc1 (mixture of isomers) |  | 0.0049 | solubility [1]: 230 µM; efflux ratio (MDR1 [5]): 2.7; Papp (MDR1 [6]): 9.4 ×10⁻⁶ cm/s |
| CC[C@H](NC(=O)c1c(S(C)(=O)=O)c(-c2ccccc2)nc2ccccc12)c1ccccc1 (mixture of isomers) | 36 | 0.014 | efflux ratio (MDR1 [5]): 2.6; Papp (MDR1 [6]): 11 ×10⁻⁶ cm/s |
| CC[C@H](NC(=O)c1c(CSC)c(-c2ccccc2)nc2ccccc12)c1ccccc1 (mixture of isomers) | 2 | 0.035 | efflux ratio (MDR1 [5]): 1.1; Papp (MDR1 [6]): 5.9 ×10⁻⁶ cm/s |
| CC[C@H](NC(=O)c1c(CS(C)(=O)=O)c(-c2ccccc2)nc2ccccc12)c1ccccc1 (mixture of isomers) | 4 | 0.0025 | efflux ratio (MDR1 [5]): 3.1; Papp (MDR1 [6]): 11 ×10⁻⁶ cm/s |
| CC[C@H](NC(=O)c1c(CC[S+](C)[O-])c(-c2ccccc2)nc2ccccc12)c1ccccc1 (mixture of isomers) | 360 | 0.0033 | efflux ratio (MDR1 [5]): 21; Papp (MDR1 [6]): 1 ×10⁻⁶ cm/s |
| CC[C@H](NC(=O)c1c([S+](C)[O-])c(-c2ccccc2F)nc2ccccc12)c1ccccc1 (mixture of isomers) | 53 | 0.081 |  |
| CC[C@H](NC(=O)c1c([S+](C)[O-])c(-c2cccc(F)c2)nc2ccccc12)c1ccccc1 (mixture of isomers) | 100 | 0.018 |  |
| CC[C@H](NC(=O)c1c([S+](C)[O-])c(-c2ccc(F)cc2)nc2ccccc12)c1ccccc1 (mixture of isomers) | 88 | 0.048 |  |
| CC[C@H](NC(=O)c1c([S+](C)[O-])c(-c2cccs2)nc2ccccc12)c1ccccc1 (mixture of isomers) | 47 | 0.0017 | microsomal CLint [2]: 220 µL/min/mg |
| CC[C@H](NC(=O)c1c([S+](C)[O-])c(-c2ccsc2)nc2ccccc12)c1ccccc1 (mixture of isomers) |  | 0.0018 | microsomal CLint [2]: 190 µL/min/mg |
| CC[C@H](NC(=O)c1c([S+](C)[O-])c(-c2ccccn2)nc2ccccc12)c1ccccc1 (mixture of isomers) | 360 | 1.12 |  |
| CC[C@H](NC(=O)c1c([S+](C)[O-])c(-c2cscn2)nc2ccccc12)c1ccccc1 (mixture of isomers) | 41 | 0.11 |  |
| CC[C@H](NC(=O)c1c([S+](C)[O-])c(-c2cncs2)nc2ccccc12)c1ccccc1 (mixture of isomers) | 390 | 0.22 |  |
| CC[C@H](NC(=O)c1c([S+](C)[O-])c(-c2cc[nH]n2)nc2ccccc12)c1ccccc1 (mixture of isomers) | 420 | 2.5 |  |
| CC[C@H](NC(=O)c1c([S+]([O-])CC)c(-c2ccccc2)nc2ccccc12)c1ccccc1 (mixture of isomers) | 170 | 0.0069 |  |
| CC[C@H](NC(=O)c1c([S+]([O-])C(C)C)c(-c2ccccc2)nc2ccccc12)c1ccccc1 (mixture of isomers) | 83 | 0.016 |  |
| CC[C@H](NC(=O)c1c([S+]([O-])CC(=O)N(C)C)c(-c2ccccc2)nc2ccccc12)c1ccccc1 (mixture of isomers) | 52 | 0.012 |  |

| Structure (SMILES) | solubility thermodynamic [1] [µM] | EC50 (Neuromedin-K receptor) [µM] | further results |
| --- | --- | --- | --- |
| CC[C@H](NC(=O)c1c([S+](C)[O-])c(-c2ccccc2)nc2c(F)cccc12)c1ccccc1 (mixture of isomers) | 160 | 0.0082 |  |
| CC[C@H](NC(=O)c1c([S+](C)[O-])c(-c2ccccc2)nc2c(C)cccc12)c1ccccc1 (mixture of isomers) | 16 | 1.9 |  |
| CC[C@H](NC(=O)c1c([S+](C)[O-])c(-c2ccccc2)nc2cc(F)ccc12)c1ccccc1 (mixture of isomers) | 58 | 0.013 |  |
| CC[C@H](NC(=O)c1c([S+](C)[O-])c(-c2ccccc2)nc2cc(Cl)ccc12)c1ccccc1 (mixture of isomers) | 34 | 0.0077 |  |
| CCOc1ccc2c(C(=O)N[C@@H](CC)c3ccccc3)c([S+](C)[O-])c(-c3ccccc3)nc2c1 (mixture of isomers) | 69 | 0.038 |  |
| CC[C@H](NC(=O)c1c([S+](C)[O-])c(-c2ccccc2)nc2cc(N(C)C)ccc12)c1ccccc1 (mixture of isomers) | 44 | 0.212 |  |
| CC[C@H](NC(=O)c1c([S+](C)[O-])c(-c2ccccc2)nc2cc(Br)ccc12)c1ccccc1 (mixture of isomers) | 15 | 0.0051 |  |
| CC[C@H](NC(=O)c1c([S+](C)[O-])c(-c2ccccc2)nc2cc(C)ccc12)c1ccccc1 (mixture of isomers) | 160 | 0.0036 |  |
| CC[C@H](NC(=O)c1c([S+](C)[O-])c(-c2ccccc2)nc2cc(CN(C)C)ccc12)c1ccccc1 (mixture of isomers) | 460 | 0.088 |  |
| C[S+]([O-])c1c(-c2ccccc2)nc2ccccc2c1C(=O)N[C@H](c1ccccc1)C1CC1 (mixture of isomers) | 180 | 0.015 |  |
| C[S+]([O-])c1c(-c2ccccc2)nc2ccccc2c1C(=O)N[C@H](c1ccncc1)C1CC1 (mixture of isomers) |  | > 10 | solubility [1]: 99 µM |
| CC[C@H](NC(=O)c1c([S+](C)[O-])c(-c2ccccc2)nc2ccccc12)c1cccnc1 (mixture of isomers) | 350 | 0.074 |  |
| CC[C@H](NC(=O)c1c([S+](C)[O-])c(-c2ccccc2)nc2ccccc12)c1ccccn1 (mixture of isomers; 35a) | 420 | 0.077 |  |
| CC[C@H](NC(=O)c1c([S+](C)[O-])c(-c2ccccc2)nc2ccccc12)c1ccccn1 (mixture of isomers; 35b) |  | > 5.2 | solubility [1]: 460 µM |
| C[S+]([O-])c1c(-c2ccccc2)nc2ccccc2c1C(=O)NC1(c2ccccc2)CC1 (racemic) | 1.3 (≈ 0.555 µg/mL) | 0.016 |  |
| C[S+]([O-])c1c(-c2ccccc2)nc2ccccc2c1C(=O)NC1(c2ccccc2)CCC1 (racemic) | 4.5 (≈ 1.98 µg/mL) | 0.038 |  |
| CC[C@H](NC(=O)c1c([S+](C)[O-])c(-c2cccnc2)nc2ccccc12)c1ccccc1 (single isomer, unassigned) | 470 (≈ 202 µg/mL) | 0.69 |  |
| CC[C@H](NC(=O)c1c([S+](C)[O-])c(-c2ccccc2)nc2ccccc12)c1ccccc1 (stereo in doubt; 2b) |  | 0.24 | solubility [1]: 44 µM (≈ 18.9 µg/mL); Ratio (MDCK [7]): 2; Papp (MDCK [8]): 17 ×10⁻⁶ cm/s |
| C[S+]([O-])c1c(-c2ccccc2)nc2ccccc2c1C(=O)N[C@H](c1ccncc1)C1CC1 (stereo in doubt; 33b) |  | > 9.3 | solubility [1]: 370 µM (≈ 163 µg/mL) |
